Active and inactive are the calls of the source. The rule behind the calls is not given here.
How the values were obtained:
Mus musculus [1] = test: Effect on plasma ALT level in CCl4-induced BALB/c mouse model of liver fibrosis at 5 to 15 mg/kg, po administered once daily at week 4 to 6; format: ADME, organism-based; conditions: in vivo
Method in brief: (§1)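 CCl4 liver fibrosis in female BALB/c mice: CCl4 i.p. (1 mL/kg 25% in olive oil) twice weekly for 6 weeks, sacrifice 48 h after final injection. Oral once-daily dosing weeks 1-6 or weeks 4-6; imatinib 50 mg/kg daily weeks 1-6. ALT and AST measured in plasma.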

Mus musculus [2] = test: Effect on plasma AST level in CCl4-induced BALB/c mouse model of liver fibrosis at 5 to 15 mg/kg, po administered once daily at week 4 to 6; format: ADME, organism-based; conditions: in vivo; method in brief: as §1
Mus musculus [3] = test: Antifibrotic activity in ip dosed bleomycin-induced C57BL/6 mouse model of lung fibrosis assessed as reduction in Ashcroft score administered on day 7 to 27 measured on day 28 by H and E staining based microscopy; format: functional, organism-based
Method in brief: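 Female C57BL/6 mice, 6-8 weeks old, under isoflurane received intranasal bleomycin sulphate 0.05 U/mouse in PBS; controls got PBS. Once-daily i.p. treatment days 7-27, n=12/group; imatinib 50 mg/kg i.p. as comparator. Sacrifice at day 28; lung fibrosis scored by Ashcroft score.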

[4] = Prodrug conversion in BALB/c mouse plasma assessed as 1-[4-amino-2-fluoro-but-2-enyl]-3-[3-(dimethylsulfamoyl)phenyl]-2-methyl-indole-5-carboxylic acid hydrochloride formation at 20 mg/kg, po administered via gavage by HPLC-MS/MS analysis; format: ADME, organism-based; conditions: in vivo
Method in brief: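 Male BALB/c mice dosed by oral gavage at 20 mg/kg (n=3); plasma prodrug and released free acid quantified by LC-MS/MS; each point the mean of 3 animals.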

Mus musculus [5] = test: Antifibrotic activity in CCl4-induced BALB/c mouse model of liver fibrosis assessed as reduction in liver fibrosis area at 15 mg/kg, po administered once daily for 6 weeks by alpha-SMA staining based microscopy; format: functional, organism-based
Method in brief: (§2)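 Female BALB/c mice given CCl4 i.p. (1 mL/kg of 25% CCl4 in olive oil) twice weekly for 6 weeks; sacrificed 48 h after last dose. Test articles oral, once daily: prophylactic weeks 1-6 or therapeutic weeks 4-6; imatinib control 50 mg/kg daily weeks 1-6. One formalin-fixed liver lobe stained for Picro Sirius Red and α-SMA; fibrotic area as % of total liver area; mean ± SEM, one-way ANOVA with Dunnett's test.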

Mus musculus [6] = test: Antifibrotic activity in CCl4-induced BALB/c mouse model of liver fibrosis assessed as reduction in liver fibrosis area at 5 to 15 mg/kg, po administered once daily at week 4 to 6 by alpha-SMA staining based microscopy; format: functional, organism-based; method in brief: as §2
Mus musculus [7] = test: Effect on plasma AST level in CCl4-induced BALB/c mouse model of liver fibrosis at 15 mg/kg, po administered once daily for 6 weeks; format: ADME, organism-based; conditions: in vivo, 1008 h; method in brief: as §1
Lysyl oxidase homolog 2 = target: T1, Lysyl oxidase homolog 2 (Rattus norvegicus, UniProt B5DF27); test: Inhibition of recombinant rat LOLX2 using putrescine as substrate preincubated with enzyme for 30 mins followed by substrate addition and measured every 2.5 mins for 30 mins by Amplex-Red oxidation assay
T1 sequence (B5DF27 whole entry): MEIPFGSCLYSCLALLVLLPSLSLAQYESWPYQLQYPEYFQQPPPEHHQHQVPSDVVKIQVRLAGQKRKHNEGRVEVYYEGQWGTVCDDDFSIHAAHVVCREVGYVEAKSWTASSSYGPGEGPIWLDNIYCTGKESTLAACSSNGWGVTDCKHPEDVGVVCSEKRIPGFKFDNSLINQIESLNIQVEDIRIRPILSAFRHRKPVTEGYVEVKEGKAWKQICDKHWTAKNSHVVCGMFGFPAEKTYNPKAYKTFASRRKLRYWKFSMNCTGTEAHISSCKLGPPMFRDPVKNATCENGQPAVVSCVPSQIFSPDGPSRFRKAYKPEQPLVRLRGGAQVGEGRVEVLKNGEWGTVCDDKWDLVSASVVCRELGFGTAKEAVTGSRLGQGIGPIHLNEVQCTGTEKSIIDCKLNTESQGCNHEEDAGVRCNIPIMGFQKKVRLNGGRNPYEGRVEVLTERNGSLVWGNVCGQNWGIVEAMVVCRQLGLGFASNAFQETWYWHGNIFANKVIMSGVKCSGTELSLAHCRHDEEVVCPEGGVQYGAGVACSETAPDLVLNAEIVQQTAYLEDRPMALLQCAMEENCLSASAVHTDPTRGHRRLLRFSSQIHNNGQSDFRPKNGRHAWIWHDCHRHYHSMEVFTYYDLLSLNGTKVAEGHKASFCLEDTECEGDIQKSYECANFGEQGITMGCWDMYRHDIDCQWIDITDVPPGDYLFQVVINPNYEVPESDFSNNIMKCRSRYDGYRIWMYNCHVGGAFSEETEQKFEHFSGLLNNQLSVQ

Lysyl oxidase homolog 1 = target: T2, Lysyl oxidase homolog 1 (Homo sapiens, UniProt Q08397); test: Inhibition of recombinant human LOXL1 using putrescine as substrate preincubated with enzyme for 30 mins followed by substrate addition and measured every 2.5 mins for 30 mins by Amplex-Red oxidation assay
T2 sequence (Q08397 whole entry): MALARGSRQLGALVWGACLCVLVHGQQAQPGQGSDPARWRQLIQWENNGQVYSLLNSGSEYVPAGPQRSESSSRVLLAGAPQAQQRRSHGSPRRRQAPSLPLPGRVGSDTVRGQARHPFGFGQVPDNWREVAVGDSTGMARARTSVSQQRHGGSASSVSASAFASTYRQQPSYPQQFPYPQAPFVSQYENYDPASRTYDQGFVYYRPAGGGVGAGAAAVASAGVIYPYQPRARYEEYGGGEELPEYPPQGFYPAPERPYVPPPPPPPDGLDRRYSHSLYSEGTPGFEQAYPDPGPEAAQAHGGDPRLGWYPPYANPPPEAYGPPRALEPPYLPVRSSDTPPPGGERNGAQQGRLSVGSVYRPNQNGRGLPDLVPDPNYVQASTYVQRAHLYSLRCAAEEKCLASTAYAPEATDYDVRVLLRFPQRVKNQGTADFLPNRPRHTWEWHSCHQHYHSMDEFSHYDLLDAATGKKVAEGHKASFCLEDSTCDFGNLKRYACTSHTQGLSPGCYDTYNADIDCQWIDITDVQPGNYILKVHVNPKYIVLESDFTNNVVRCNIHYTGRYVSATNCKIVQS
Method in brief: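 Recombinant human LOXL1 expressed and purified from cDNA; 30 min preincubation with compound at 37 °C in urea/borate buffer, then Amplex Red/HRP with 10 mM putrescine; H2O2 fluorescence read every 2.5 min for 30 min at 37 °C.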

[8] = Protein binding in rat plasma; format: ADME, cell-free; conditions: read-out: PPB (converted)
[9] = Protein binding in dog plasma; format: ADME, cell-free, Canis lupus familiaris; conditions: read-out: PPB (converted)
[10] = Protein binding in human plasma; format: ADME, cell-free; conditions: read-out: PPB (converted)
[11] = Stability in rat plasma assessed as half life; format: ADME, cell-free
[12] = Stability in dog plasma assessed as half life; format: ADME, cell-free, Canis lupus familiaris
[13] = Stability in human plasma assessed as half life; format: ADME, cell-free
[14] = Stability in human microsomes assessed as half life; format: ADME, Microsome
[15] = Oral bioavailability in mouse; format: ADME, organism-based; conditions: in vivo
[16] = Stability in dog plasma assessed as half life
[17] = Stability in human plasma assessed as half life

Row | Drug metabolism [4] | IC50 (Lysyl oxidase homolog 2) | IC50 (Lysyl oxidase homolog 1) | fraction unbound [8] | fraction unbound [9] | fraction unbound [10] | half-life [11] | half-life [12] | half-life [13] | half-life [14] | bioavailability [15] | half-life [16] | half-life [17] | Compound | Activity (Mus musculus [1]) | Activity (Mus musculus [2]) | inhibition (Mus musculus [3]) | inhibition (Mus musculus [5]) | inhibition (Mus musculus [6]) | Activity (Mus musculus [7])
1 | Metabolite_Detected | – | – | – | – | – | – | – | – | – | – | – | – | CCOC(=O)c1ccc2c(c1)c(-c1cccc(S(=O)(=O)N(C)C)c1)c(C)n2C/C(F)=C/CN.Cl | Non-Toxic | Non-Toxic | Dose-dependent effect | Active | Active | Non-Toxic
2 | – | 6 nM | 2260 nM | 0.12 | 0.14 | 0.08 | > 120 min | > 120 min | > 120 min | > 90 min | < 1% | > 120 min | > 120 min | Cc1c(-c2cccc(S(=O)(=O)N(C)C)c2)c2cc(C(=O)O)ccc2n1C/C(F)=C/CN.Cl | – | – | – | – | – | –
